According to ChEMBL document CHEMBL4665761, “Optimizing the Benefit/Risk of Acetyl-CoA Carboxylase Inhibitors through Liver Targeting” (J Med Chem, 2020):

Columns and labels:
[1] = Aqueous solubility of compound at pH 7.4 using tris(hydroxymethyl)aminomethane (tris) salt form of compound; type: physicochemical; conditions: buffer
[2] = Aqueous solubility of compound at pH 6.5 using tris(hydroxymethyl)aminomethane (tris) salt form of compound; type: physicochemical; conditions: buffer
[3] = Aqueous solubility of compound at pH 1.2 using tris(hydroxymethyl)aminomethane (tris) salt form of compound; type: physicochemical; conditions: buffer
[4] = Oral bioavailability in cynomolgus monkey plasma at 5 mg/kg using tris(hydroxymethyl)aminomethane (tris) salt form of compound and measured up to 24 hrs by LC/MS-MS analysis; type: ADME, organism-based, Macaca fascicularis
Outline: (§1)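 Plasma concentration–time data, n = 2, averaged. Cmax and Tmax read directly from the data. AUC0–24 by the linear trapezoidal rule. F calculated as dose-normalized AUC PO/IV.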

[5] = Oral bioavailability in Wistar-Hannover rat plasma at 5 mg/kg tris(hydroxymethyl)aminomethane (tris) salt form of compound and measured up to 24 hrs by LC/MS-MS analysis; type: ADME, organism-based; outline: as §1
[6] = AUC (0 to 24 hrs) in cynomolgus monkey plasma at 5 mg/kg, po tris(hydroxymethyl)aminomethane (tris) salt form of compound and measured up to 24 hrs by LC/MS-MS analysis; type: ADME, organism-based, Macaca fascicularis; design: route oral, dose 5 mg/kg, time <=24
Outline: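 Cynomolgus monkeys received an oral dose. AUC0–24 came from plasma concentration–time data by the linear trapezoidal rule, averaged for n = 2.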

[7] = AUC (0 to 24 hrs) in Wistar-Hannover rat plasma at 5 mg/kg, po tris(hydroxymethyl)aminomethane (tris) salt form of compound and measured up to 24 hrs by LC/MS-MS analysis; type: ADME, organism-based; design: route oral, dose 5 mg/kg, time <=24
Outline: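 Male Wistar-Hannover rats (240–350 g), housed singly after 1 week of acclimation, were dosed orally. AUC0–24 came from plasma concentration–time data by the linear trapezoidal rule, averaged for n = 2. Lower detection limit was 1 ng/mL.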

[8] = Tmax in cynomolgus monkey plasma at 5 mg/kg, po tris(hydroxymethyl)aminomethane (tris) salt form of compound and measured up to 24 hrs by LC/MS-MS analysis; type: ADME, organism-based, Macaca fascicularis; outline: as §1
[9] = Tmax in Wistar-Hannover rat plasma at 5 mg/kg, po tris(hydroxymethyl)aminomethane (tris) salt form of compound and measured up to 24 hrs by LC/MS-MS analysis; type: ADME, organism-based; outline: as §1
[10] = Cmax in cynomolgus monkey plasma at 5 mg/kg, po tris(hydroxymethyl)aminomethane (tris) salt form of compound and measured up to 24 hrs by LC/MS-MS analysis; type: ADME, organism-based, Macaca fascicularis; design: route oral, dose 5 mg/kg, time <=24
Outline: (§2)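 Cynomolgus monkeys dosed 1 mg/kg IV as the tris salt in 2% N-methylpyrrolidone/98% sulfobutylether-β-cyclodextrin (12.5%) in 50 mM TRIS, pH 8.0, or PO as the tris salt. Plasma was analysed by LC-MS/MS, n = 2. CL = IV dose/AUC; Vss = dose/(AUC × elimination rate constant); Cmax taken from observed data.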

[11] = Cmax in Wistar-Hannover rat plasma at 5 mg/kg, po tris(hydroxymethyl)aminomethane (tris) salt form of compound and measured up to 24 hrs by LC/MS-MS analysis; type: ADME, organism-based; design: route oral, dose 5 mg/kg, time <=24
[12] = Half life in cynomolgus monkey plasma at 5 mg/kg, po tris(hydroxymethyl)aminomethane (tris) salt form of compound and measured up to 24 hrs by LC/MS-MS analysis; type: ADME, organism-based, Macaca fascicularis; outline: as §2
[13] = Half life in Wistar-Hannover rat plasma at 5 mg/kg, po tris(hydroxymethyl)aminomethane (tris) salt form of compound and measured up to 24 hrs by LC/MS-MS analysis; type: ADME, organism-based
[14] = Ratio of drug uptake in cynomolgus monkey unbound liver to plasma concentration at 1 mg/kg, iv tris(hydroxymethyl)aminomethane (tris) salt form of compound after 6 hrs by LC/MS-MS analysis; type: ADME, organism-based, Macaca fascicularis; conditions: other tissue
Outline: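 Cynomolgus monkeys (n = 2) given a single IV dose as tris salt in 2% N-methylpyrrolidone / 98% sulfobutylether-betacyclodextrin (12.5%) in 50 mM TRIS buffer, pH 8.0. Plasma and liver sampled 6 h post-dose. Total concentrations converted to unbound using equilibrium-dialysis fu in plasma and liver. Ratio taken as mean free liver over free plasma concentration.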

[15] = Drug uptake in cynomolgus monkey liver at 1 mg/kg, iv tris(hydroxymethyl)aminomethane (tris) salt form of compound after 6 hrs by LC/MS-MS analysis; type: ADME, organism-based, Macaca fascicularis; conditions: read-out: Drug uptake
Outline: (§3)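 Monkeys, n = 2, given 1 mg/kg IV as the tris salt in 2% N-methylpyrrolidone/98% sulfobutylether-β-cyclodextrin (12.5%) in 50 mM TRIS, pH 8.0. Plasma and liver concentrations were taken 6 h post-dose.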

[16] = Drug uptake in cynomolgus monkey assessed as plasma concentration at 1 mg/kg, iv tris(hydroxymethyl)aminomethane (tris) salt form of compound after 6 hrs by LC/MS-MS analysis; type: ADME, organism-based, Macaca fascicularis; outline: as §3
[17] = Ratio of drug uptake in cynomolgus monkey liver to plasma at 1 mg/kg, iv tris(hydroxymethyl)aminomethane (tris) salt form of compound after 6 hrs by LC/MS-MS analysis; type: ADME, organism-based, Macaca fascicularis; conditions: liver and plasma
Outline: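 Cynomolgus monkeys (n = 2) given 1 mg/kg IV as the tris salt in 2% N-methylpyrrolidone/98% sulfobutylether-β-cyclodextrin (12.5%) in 50 mM TRIS pH 8.0. Liver and plasma taken 6 h post-dose.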

## COc1cc(C(=O)N2CCC3(CC2)CC(=O)c2c(cnn2C(C)C)C3)cc(-c2ccc(C(=O)O)cc2)n1.NC(CO)(CO)CO [CLESACOSTAT TROMETHAMINE]
[1]
  solubility: 4.77 mM
[2]
  solubility: 3.98 mM
[3]
  solubility: 1.32 mM
[4]
  bioavailability: 52%
[5]
  bioavailability: 48%
[6]
  AUC(0-t): 36200 ng·h/mL
[7]
  AUC(0-t): 2490 ng·h/mL
[8]
  Tmax: 1.13 h
[9]
  Tmax: 0.54 h
[10]
  Cmax: 5780 ng/mL
[11]
  Cmax: 390 ng/mL
[12]
  half-life: 11 h
[13]
  half-life: 5.6 h
[14]
  Ratio: 230
[15]
  concentration at 6 h: 1300 ng/mL
[16]
  concentration at 6 h: 88 ng/mL
[17]
  Kp at 6 h: 15
